Reference: ChEMBL document CHEMBL1132296, “Anticonvulsant and sodium channel-blocking properties of novel 10,11-dihydro-5H-dibenz[b,f]azepine-5-carboxamide derivatives” (J Med Chem, 1999)
pIC50: −log10 of the molar value.

Columns and labels:
[1] = target: T1, Sodium channel alpha subunits; brain (Types I, II, III) (Rattus norvegicus) (UniProt P04775+P04774+P08104); experiment: Percent inhibition of 22Na+ uptake by voltage sensitive sodium channel of rat cortical synaptosomes at 300 uM; assay type: functional, subcellular
Rattus norvegicus [2] = experiment: Compound was tested intraperitoneally for anticonvulsant activity by rotarod test; assay type: functional; settings: ip
In short: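 Rats trained to stay 3 min on a 5-cm rod rotating at 6 rpm. Next day, compound ip in DMSO (2 mL/kg), placed on rod 15 min later at 6 rpm. Deficit = failure to hold equilibrium 1 min in each of three trials. 5–8 rats/group; TD50 from logistic fit.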

Rattus norvegicus [3] = experiment: t max was for the anticonvulsant effect was tested in rats administered by gastric tube; t max; assay type: functional, organism-based; settings: Stomach
Rattus norvegicus [4] = experiment: Compound was tested for anticonvulsant activity administered by gastric tube in rat by MES test; assay type: functional
In short: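 Rats, oral by gastric tube, tested at t_max. Rats were pre-screened in a first MES session through corneal electrodes after oxibuprocaine eye drops, and only typical tonic–clonic convulsers were kept. Next day, compound or vehicle, then MES sessions 2 or 4 h and 6, 8 or 12 h post-dose. Endpoint was abolition of hindleg tonic extension. 5–8 rats/group; ED50 from logistic fit.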

[5] = target: T1, Sodium channel alpha subunits; brain (Types I, II, III) (Rattus norvegicus); experiment: Percent inhibition of 22Na+ uptake by voltage sensitive sodium channel of rat cortical synaptosomes at 30 uM; assay type: functional, subcellular
Rattus norvegicus [6] = experiment: Compound was tested intraperitoneally for anticonvulsant activity against MES-induced seizures in rat by MES test; assay type: functional; settings: ip
In short: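 Intraperitoneal dosing to rats, MES given at t_max. Corneal electrodes after oxibuprocaine eye drops; abolition of hindleg tonic extensor component as endpoint. 5–8 rats/group; ED50 from logistic equation fit.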

[7] = target: T1, Sodium channel alpha subunits; brain (Types I, II, III) (Rattus norvegicus); experiment: Percent inhibition of 22Na+ uptake by voltage sensitive sodium channel of rat cortical synaptosomes at 100 uM; assay type: functional, subcellular
Rattus norvegicus [8] = experiment: t max for anticonvulsant activity was tested in rats intraperitoneally; assay type: functional, organism-based
Rattus norvegicus [9] = experiment: Compound was tested for anticonvulsant activity administered by gastric tube in rat by rotarod test; assay type: functional
[10] = target: Sodium channel alpha subunits; brain (Types I, II, III) (Rattus norvegicus, UniProt P04775+P04774+P08104); experiment: Displacement of [3H]BTX from voltage-gated sodium channel of rat cortical synaptosomes; assay type: subcellular
[11] = target: T1, Sodium channel alpha subunits; brain (Types I, II, III) (Rattus norvegicus); settings: 300 uM
Rattus norvegicus [12] = organism: Rattus norvegicus; experiment: Compound was tested for anticonvulsant activity against MES-induced seizures in rat; parameters: concentration or dose not given beside the values
Rattus norvegicus [13] = organism: Rattus norvegicus; experiment: Protective index value of the compound, given by gastric tube (TD50/ED50); assay type: functional, Stomach
In short: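 Ratio TD50/ED50 from oral (gastric tube) rotarod and MES tests in rats at t_max. Both values come from logistic fits, 5–8 rats/group.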

Rattus norvegicus [14] = experiment: Protective index value of the compound, given by intraperitoneally (TD50/ED50); assay type: functional
In short: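 Ratio TD50/ED50 from intraperitoneal rotarod and MES tests in rats. Both values come from logistic fits, 5–8 rats/group.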

T1 sequence (P04775 whole entry, looked up, other chains not shown): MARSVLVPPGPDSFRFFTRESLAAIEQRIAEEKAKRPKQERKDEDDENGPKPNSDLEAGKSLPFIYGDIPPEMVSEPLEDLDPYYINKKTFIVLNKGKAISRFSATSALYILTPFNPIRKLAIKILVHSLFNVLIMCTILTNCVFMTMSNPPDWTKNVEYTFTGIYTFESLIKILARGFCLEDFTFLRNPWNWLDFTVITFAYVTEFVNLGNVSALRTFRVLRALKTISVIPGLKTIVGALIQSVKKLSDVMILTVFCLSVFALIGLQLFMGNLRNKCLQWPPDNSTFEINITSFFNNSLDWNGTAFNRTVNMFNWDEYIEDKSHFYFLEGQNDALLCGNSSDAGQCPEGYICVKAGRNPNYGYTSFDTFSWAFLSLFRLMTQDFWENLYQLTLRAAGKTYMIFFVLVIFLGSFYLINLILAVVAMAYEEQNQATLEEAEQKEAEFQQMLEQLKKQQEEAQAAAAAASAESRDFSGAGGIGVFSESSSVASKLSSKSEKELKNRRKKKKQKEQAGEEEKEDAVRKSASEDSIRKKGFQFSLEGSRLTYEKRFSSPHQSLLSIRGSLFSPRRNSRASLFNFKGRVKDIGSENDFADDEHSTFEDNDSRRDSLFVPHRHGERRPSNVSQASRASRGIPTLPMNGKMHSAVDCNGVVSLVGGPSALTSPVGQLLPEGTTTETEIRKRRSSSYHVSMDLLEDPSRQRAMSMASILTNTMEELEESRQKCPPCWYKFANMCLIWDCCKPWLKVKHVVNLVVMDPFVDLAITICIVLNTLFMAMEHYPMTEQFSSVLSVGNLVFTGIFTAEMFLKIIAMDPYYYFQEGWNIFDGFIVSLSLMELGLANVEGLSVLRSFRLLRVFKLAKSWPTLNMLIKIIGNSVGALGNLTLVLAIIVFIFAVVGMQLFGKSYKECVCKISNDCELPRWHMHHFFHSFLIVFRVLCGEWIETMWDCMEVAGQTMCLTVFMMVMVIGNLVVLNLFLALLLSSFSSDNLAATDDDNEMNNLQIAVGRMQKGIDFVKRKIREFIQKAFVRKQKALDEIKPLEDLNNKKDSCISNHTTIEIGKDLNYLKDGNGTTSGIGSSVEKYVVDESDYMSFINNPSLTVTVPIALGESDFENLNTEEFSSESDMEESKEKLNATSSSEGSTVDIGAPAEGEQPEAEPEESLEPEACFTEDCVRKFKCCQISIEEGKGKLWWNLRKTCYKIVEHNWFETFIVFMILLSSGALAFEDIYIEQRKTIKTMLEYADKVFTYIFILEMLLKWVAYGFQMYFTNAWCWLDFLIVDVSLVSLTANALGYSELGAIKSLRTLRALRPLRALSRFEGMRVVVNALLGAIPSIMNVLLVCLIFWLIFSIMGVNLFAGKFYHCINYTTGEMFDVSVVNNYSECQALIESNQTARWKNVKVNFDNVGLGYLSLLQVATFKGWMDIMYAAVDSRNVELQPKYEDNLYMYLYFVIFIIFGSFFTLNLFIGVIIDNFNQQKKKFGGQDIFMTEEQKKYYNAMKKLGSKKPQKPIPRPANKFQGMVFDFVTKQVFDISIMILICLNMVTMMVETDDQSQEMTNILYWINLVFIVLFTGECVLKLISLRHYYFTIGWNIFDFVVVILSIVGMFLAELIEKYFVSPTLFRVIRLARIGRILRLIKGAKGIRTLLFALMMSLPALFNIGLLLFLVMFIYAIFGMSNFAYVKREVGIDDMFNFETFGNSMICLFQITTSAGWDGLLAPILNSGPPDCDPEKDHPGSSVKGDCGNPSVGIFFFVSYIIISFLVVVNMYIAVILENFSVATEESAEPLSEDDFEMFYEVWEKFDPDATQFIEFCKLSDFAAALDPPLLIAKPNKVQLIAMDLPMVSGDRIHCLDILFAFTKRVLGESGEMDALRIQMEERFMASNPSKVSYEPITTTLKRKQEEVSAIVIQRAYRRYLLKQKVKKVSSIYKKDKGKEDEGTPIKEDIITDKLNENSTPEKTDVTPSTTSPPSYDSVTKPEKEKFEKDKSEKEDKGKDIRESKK
T1 sequence (P08104 whole entry, looked up, other chains not shown): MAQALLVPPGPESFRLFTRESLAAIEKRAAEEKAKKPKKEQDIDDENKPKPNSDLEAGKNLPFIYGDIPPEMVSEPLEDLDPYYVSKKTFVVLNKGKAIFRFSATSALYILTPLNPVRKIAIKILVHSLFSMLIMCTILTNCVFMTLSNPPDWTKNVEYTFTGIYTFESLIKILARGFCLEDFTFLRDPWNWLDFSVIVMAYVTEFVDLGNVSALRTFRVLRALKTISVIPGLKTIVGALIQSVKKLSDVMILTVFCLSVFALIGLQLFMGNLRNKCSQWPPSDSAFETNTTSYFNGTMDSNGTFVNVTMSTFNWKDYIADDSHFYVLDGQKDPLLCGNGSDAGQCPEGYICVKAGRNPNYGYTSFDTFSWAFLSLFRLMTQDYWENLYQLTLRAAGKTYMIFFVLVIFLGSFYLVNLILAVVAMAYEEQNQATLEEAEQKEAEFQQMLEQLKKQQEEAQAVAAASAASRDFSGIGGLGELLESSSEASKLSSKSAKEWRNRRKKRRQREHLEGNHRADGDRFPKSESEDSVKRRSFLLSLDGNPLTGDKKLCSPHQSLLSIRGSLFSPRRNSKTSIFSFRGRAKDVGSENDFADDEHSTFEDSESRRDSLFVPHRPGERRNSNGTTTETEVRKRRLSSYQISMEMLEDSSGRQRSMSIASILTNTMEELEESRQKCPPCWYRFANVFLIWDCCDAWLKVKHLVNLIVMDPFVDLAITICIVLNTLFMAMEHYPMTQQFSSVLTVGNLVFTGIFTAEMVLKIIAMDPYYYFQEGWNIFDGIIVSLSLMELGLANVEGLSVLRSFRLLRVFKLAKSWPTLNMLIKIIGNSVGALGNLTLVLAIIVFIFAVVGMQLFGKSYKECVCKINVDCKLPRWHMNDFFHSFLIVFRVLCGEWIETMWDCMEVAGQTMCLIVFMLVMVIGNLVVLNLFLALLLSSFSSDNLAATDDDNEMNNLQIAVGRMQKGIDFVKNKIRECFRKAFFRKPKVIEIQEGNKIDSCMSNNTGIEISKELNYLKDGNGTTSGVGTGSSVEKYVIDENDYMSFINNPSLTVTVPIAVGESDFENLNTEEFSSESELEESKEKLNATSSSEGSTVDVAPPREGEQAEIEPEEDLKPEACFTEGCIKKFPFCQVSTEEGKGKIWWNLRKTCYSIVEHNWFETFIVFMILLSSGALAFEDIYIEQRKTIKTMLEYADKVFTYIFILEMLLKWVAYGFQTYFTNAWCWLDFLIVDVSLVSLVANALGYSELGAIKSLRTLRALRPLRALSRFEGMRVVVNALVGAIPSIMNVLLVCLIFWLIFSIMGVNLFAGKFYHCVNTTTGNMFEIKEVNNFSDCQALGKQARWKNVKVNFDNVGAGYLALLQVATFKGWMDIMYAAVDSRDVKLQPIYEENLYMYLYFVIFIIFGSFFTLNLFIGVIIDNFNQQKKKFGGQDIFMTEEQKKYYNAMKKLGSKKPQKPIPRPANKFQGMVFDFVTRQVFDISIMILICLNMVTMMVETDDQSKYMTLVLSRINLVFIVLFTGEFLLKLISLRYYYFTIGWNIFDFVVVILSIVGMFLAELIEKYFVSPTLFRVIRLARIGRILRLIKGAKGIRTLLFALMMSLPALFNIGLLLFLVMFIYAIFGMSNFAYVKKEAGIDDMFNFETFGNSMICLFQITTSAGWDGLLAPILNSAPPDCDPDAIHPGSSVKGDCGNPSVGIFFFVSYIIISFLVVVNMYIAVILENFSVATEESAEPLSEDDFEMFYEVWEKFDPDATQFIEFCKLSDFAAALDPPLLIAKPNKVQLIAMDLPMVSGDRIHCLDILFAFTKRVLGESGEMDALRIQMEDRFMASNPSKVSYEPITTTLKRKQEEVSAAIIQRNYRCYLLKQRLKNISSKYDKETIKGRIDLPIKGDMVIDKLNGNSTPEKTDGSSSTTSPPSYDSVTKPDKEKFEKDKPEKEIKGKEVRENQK

Structure (SMILES)	TD50 (Rattus norvegicus [2])	ED50 (Rattus norvegicus [6])	Tmax (Rattus norvegicus [8])	Protection (Rattus norvegicus [12])	also measured
NC(=O)N1c2ccccc2C=Cc2ccccc21 [CARBAMAZEPINE]	27.4 mg/kg	3.4 mg/kg	15 min	–	inhibition [1]: 64.8%; Tmax (Rattus norvegicus [3]): 120 min; ED50 (Rattus norvegicus [4]): 5.4 mg/kg; inhibition [5]: 22.6%; inhibition [7]: 44.3%; TD50 (Rattus norvegicus [9]): 251 mg/kg; IC50 [10]: 210 µM
NC(=O)N1c2ccccc2CC(=O)c2ccccc21 [OXCARBAZEPINE]	40.1 mg/kg	6.1 mg/kg	5 min	–	Tmax (Rattus norvegicus [3]): 120 min; ED50 (Rattus norvegicus [4]): 10 mg/kg; inhibition [11]: 76.2%; inhibition [5]: 31.2%; inhibition [7]: 50.2%; TD50 (Rattus norvegicus [9]): > 1000 mg/kg; pIC50 [10]: 3.79
NC(=O)N1c2ccccc2CC(OC(=O)CCl)c2ccccc21 (centres undefined)	–	–	–	0.5%	–
CC(=O)O[C@@H]1Cc2ccccc2N(C(N)=O)c2ccccc21	135 mg/kg	18 mg/kg	60 min	5.9%	Protective index (Rattus norvegicus [13]): >91.7; inhibition [1]: 73.2%; Tmax (Rattus norvegicus [3]): 480 min; ED50 (Rattus norvegicus [4]): 10.9 mg/kg; inhibition [5]: 17.9%; Protective index (Rattus norvegicus [14]): 7.5; inhibition [7]: 57.7%; TD50 (Rattus norvegicus [9]): > 1000 mg/kg; pIC50 [10]: 3.95
CC(=O)O[C@H]1Cc2ccccc2N(C(N)=O)c2ccccc21 [ESLICARBAZEPINE ACETATE]	78.6 mg/kg	6.3 mg/kg	15 min	100%	Protective index (Rattus norvegicus [13]): 76.3; inhibition [1]: 95.6%; Tmax (Rattus norvegicus [3]): 120 min; ED50 (Rattus norvegicus [4]): 4.7 mg/kg; inhibition [5]: 52.6%; Protective index (Rattus norvegicus [14]): 12.5; inhibition [7]: 73.4%; TD50 (Rattus norvegicus [9]): 359 mg/kg; pIC50 [10]: 3.86
NC(=O)N1c2ccccc2C[C@H](O)c2ccccc21 [ESLICARBAZEPINE]	96.6 mg/kg	17.1 mg/kg	30 min	–	–
CC(Cl)C(=O)OC1Cc2ccccc2N(C(N)=O)c2ccccc21 (centres undefined)	–	–	–	3.9%	–
CCCC(CCC)C(=O)OC1Cc2ccccc2N(C(N)=O)c2ccccc21 (centres undefined)	–	–	–	0.2%	–
COc1ccc(CC(=O)OC2Cc3ccccc3N(C(N)=O)c3ccccc32)cc1 (centres undefined)	–	–	–	8.1%	–
CCCC(CC)C(=O)OC1Cc2ccccc2N(C(N)=O)c2ccccc21 (centres undefined)	–	–	–	-12.8%	–
NC(=O)N1c2ccccc2CC(OC(=O)c2ccccc2)c2ccccc21 (centres undefined)	–	–	–	17.2%	–
CCCCCCCCCCCCCCCCCC(=O)OC1Cc2ccccc2N(C(N)=O)c2ccccc21 (centres undefined)	–	–	–	0.8%	–
NC(=O)N1c2ccccc2CC(O)c2ccccc21 (centres undefined) [LICARBAZEPINE]	89.3 mg/kg	14.6 mg/kg	15 min	–	–
CCC(=O)OC1Cc2ccccc2N(C(N)=O)c2ccccc21 (centres undefined)	–	–	–	40.6%	–
CCCC(=O)OC1Cc2ccccc2N(C(N)=O)c2ccccc21 (centres undefined)	–	–	–	34.2%	–
NC(=O)N1c2ccccc2CC(OC=O)c2ccccc21 (centres undefined)	–	–	–	32.1%	–
CC(=O)Oc1ccccc1C(=O)OC1Cc2ccccc2N(C(N)=O)c2ccccc21 (centres undefined)	–	–	–	10.2%	–
CC(C)(C)C(=O)OC1Cc2ccccc2N(C(N)=O)c2ccccc21 (centres undefined)	–	–	–	6.5%	–
NC(=O)N1c2ccccc2CC(OC(=O)Cc2ccc([N+](=O)[O-])cc2)c2ccccc21 (centres undefined)	–	–	–	13.8%	–
CCOC(=O)OC1Cc2ccccc2N(C(N)=O)c2ccccc21 (centres undefined)	–	–	–	18.3%	–
CC(=O)OC1Cc2ccccc2N(C(N)=O)c2ccccc21 (centres undefined)	130 mg/kg	13.1 mg/kg	5 min	54.4%	Protective index (Rattus norvegicus [13]): 31.7; inhibition [1]: 82.1%; Tmax (Rattus norvegicus [3]): 120 min; ED50 (Rattus norvegicus [4]): 13.5 mg/kg; inhibition [5]: 42.2%; Protective index (Rattus norvegicus [14]): 9.9; inhibition [7]: 61.8%; TD50 (Rattus norvegicus [9]): 428 mg/kg; pIC50 [10]: 3.85
NC(=O)N1c2ccccc2CC(OC(=O)CBr)c2ccccc21 (centres undefined)	–	–	–	15.1%	–
NC(=O)N1c2ccccc2CC(OC(=O)c2cccnc2)c2ccccc21 (centres undefined)	–	–	–	32.8%	–
NC(=O)N1c2ccccc2C[C@@H](O)c2ccccc21	97.4 mg/kg	17.9 mg/kg	30 min	–	–
